Experimental data published in ChEMBL document CHEMBL1137451, “Synthesis and evaluation of antifungal properties of a series of the novel 2-amino-5-oxo-4-phenyl-5,6,7,8-tetrahydroquinoline-3-carbonitrile and its analogues” (Bioorg Med Chem, 2007).
Activity calls are given as the source filed them. The rule behind the calls is not given here.

Assays:
Candida albicans [1] = experiment: Antifungal activity against Candida albicans 1 at 40 ug/disc after 24 hrs by disc diffusion method; type: functional; settings: for zone of inhibition at 40 µg/disc: read-out: IZ
How it was run: (§1)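 Yeast suspensions (C. albicans strains 1, 2) and mycelial suspensions (F. oxysporum strains 1, 2; Mucor sp.) spread on YPG (0.3% yeast extract, 0.5% peptone, 1% glucose) or PDA agar. Compound applied on filter-paper discs at the stated amount; 28 °C, 24 h. Read-out is inhibition zone diameter. Controls: 50% v/v DMSO vehicle, cycloheximide, amphotericin B.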

Fusarium oxysporum [2] = experiment: Antifungal activity against Fusarium oxysporum 2 at 40 ug/disc after 24 hrs by disc diffusion method; type: functional; settings: for zone of inhibition at 40 µg/disc: read-out: IZ; how it was run: as §1
Fusarium oxysporum [3] = experiment: Antifungal activity against Fusarium oxysporum 2 at 60 ug/disc after 24 hrs by disc diffusion method; type: functional; settings: for zone of inhibition at 60 µg/disc: read-out: IZ; how it was run: as §1
Fusarium oxysporum [4] = experiment: Antifungal activity against Fusarium oxysporum 2 at 100 ug/disc after 24 hrs by disc diffusion method; type: functional; settings: read-out: IZ; how it was run: as §1
Fusarium oxysporum [5] = experiment: Antifungal activity against Fusarium oxysporum 1 after 24 hrs by disc diffusion method; type: functional
How it was run: (§2)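 Disc diffusion on Candida albicans strains 1 and 2 (yeast suspension), Fusarium oxysporum strains 1 and 2 and Mucor sp. (mycelial suspension), spread on YPG or PDA agar. Compound at graded amounts per filter-paper disc, 28 °C for 24 h. MIC taken as the lowest amount giving a 2 mm inhibition zone. Controls: 50% v/v DMSO vehicle, cycloheximide, amphotericin B.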

Fusarium oxysporum [6] = experiment: Antifungal activity against Fusarium oxysporum 1 at 60 ug/disc after 24 hrs by disc diffusion method; type: functional; settings: for zone of inhibition at 60 µg/disc: read-out: IZ; how it was run: as §1
Candida albicans [7] = experiment: Antifungal activity against Candida albicans 2 after 24 hrs by disc diffusion method; type: functional; how it was run: as §2
Candida albicans [8] = experiment: Antifungal activity against Candida albicans 2 at 60 ug/disc after 24 hrs by disc diffusion method; type: functional; settings: read-out: IZ; how it was run: as §1
Candida albicans [9] = experiment: Antifungal activity against Candida albicans 2 at 40 ug/disc after 24 hrs by disc diffusion method; type: functional; settings: for zone of inhibition at 40 µg/disc: read-out: IZ; how it was run: as §1
Mucor [10] = experiment: Antifungal activity against Mucor at 100 ug/disc after 24 hrs by disc diffusion method; type: functional; how it was run: as §1
Candida albicans [11] = experiment: Antifungal activity against Candida albicans 1 at 100 ug/disc after 24 hrs by disc diffusion method; type: functional; settings: read-out: IZ; how it was run: as §1
Candida albicans [12] = experiment: Antifungal activity against Candida albicans 1 at 60 ug/disc after 24 hrs by disc diffusion method; type: functional; settings: read-out: IZ; how it was run: as §1
Fusarium oxysporum [13] = experiment: Antifungal activity against Fusarium oxysporum 2 after 24 hrs by disc diffusion method; type: functional; how it was run: as §2
Mucor [14] = experiment: Antifungal activity against Mucor at 60 ug/disc after 24 hrs by disc diffusion method; type: functional; how it was run: as §1
Fusarium oxysporum [15] = experiment: Antifungal activity against Fusarium oxysporum 1 at 40 ug/disc after 24 hrs by disc diffusion method; type: functional; settings: for zone of inhibition at 40 µg/disc: read-out: IZ; how it was run: as §1
Benjaminiella poitrasii [16] = experiment: Inhibition of Benjaminiella poitrasii chitin synthase at 4 ug/mL
How it was run: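 Chitin synthase from Benjaminiella poitrasii measured with and without compound at 4 µg/ml, using a non-radioactive chitin synthase assay. Nikkomycin Z used as reference.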

Candida albicans [17] = experiment: Antifungal activity against Candida albicans 1 after 24 hrs by disc diffusion method; type: functional; how it was run: as §2
Candida albicans [18] = experiment: Antifungal activity against Candida albicans 2 at 100 ug/disc after 24 hrs by disc diffusion method; type: functional; settings: read-out: IZ; how it was run: as §1
Fusarium oxysporum [19] = experiment: Antifungal activity against Fusarium oxysporum 1 at 100 ug/disc after 24 hrs by disc diffusion method; type: functional; settings: read-out: IZ; how it was run: as §1
Benjaminiella poitrasii [20] = experiment: Inhibition of yeast hypha transition at 20 ug/mL after 4 hrs
Mucor [21] = experiment: Antifungal activity against Mucor at 40 ug/disc after 24 hrs by disc diffusion method; type: functional; how it was run: as §1

Compound | Activity (Candida albicans [1]) | zone of inhibition at 100 µg/disc (Fusarium oxysporum [4]) [mm] | MIC (Fusarium oxysporum [5]) [µg/disc] | MIC (Candida albicans [7]) [µg/disc] | zone of inhibition at 60 µg/disc (Candida albicans [8]) [mm] | Activity (Candida albicans [9]) | Activity (Mucor [10]) | zone of inhibition at 100 µg/disc (Candida albicans [11]) [mm] | zone of inhibition at 60 µg/disc (Candida albicans [12]) [mm] | MIC (Fusarium oxysporum [13]) [µg/disc] | Activity (Mucor [14]) | Activity (Fusarium oxysporum [15]) | inhibition (Benjaminiella poitrasii [16]) [%] | MIC (Candida albicans [17]) [µg/disc] | zone of inhibition at 100 µg/disc (Candida albicans [18]) [mm] | zone of inhibition at 100 µg/disc (Fusarium oxysporum [19]) [mm] | inhibition at 20 µg/mL (Benjaminiella poitrasii [20]) [%] | Activity (Mucor [21]) | zone of inhibition at 60 µg/disc (Fusarium oxysporum [3]) [mm] | zone of inhibition at 60 µg/disc (Fusarium oxysporum [6]) [mm] | further results
COc1ccc(-c2c(C#N)c(N)nc3c2C(=O)CCC3)cc1 | inactive | 6 | 100 | 60 | 3 | inactive | inactive | 4 | 3 | 100 | inactive | inactive | 81 | 60 | 4 | 6 | 95 | inactive |  |  | zone of inhibition at 40 µg/disc (Fusarium oxysporum [2]): 3 mm; Activity (Fusarium oxysporum [3]): inactive; Activity (Fusarium oxysporum [6]): inactive
N#Cc1c(N)nc2c(c1-c1ccccc1)C(=O)CCC2 | inactive | 6 | 60 | 60 | 2 | inactive | inactive | 6 | 2 | 60 | inactive | inactive | 66 | 60 | 6 | 6 | 90 | inactive | 3 | 3 | zone of inhibition at 40 µg/disc (Fusarium oxysporum [2]): 3 mm
C[C@@H]1C[C@@H]([C@H](O)CC2CC(=O)NC(=O)C2)C(=O)[C@@H](C)C1 [CYCLOHEXIMIDE] |  | 7 | 20 | 40 | 4 |  | inactive | 7 | 4 | 20 | inactive |  |  | 40 | 7 | 7 |  | inactive | 5 | 5 | zone of inhibition at 40 µg/disc (Candida albicans [1]): 2 mm; zone of inhibition at 40 µg/disc (Fusarium oxysporum [2]): 3 mm; zone of inhibition at 40 µg/disc (Candida albicans [9]): 2 mm; zone of inhibition at 40 µg/disc (Fusarium oxysporum [15]): 3 mm
CC(=O)Nc1nc2c(c(-c3ccc(C)cc3)c1C#N)C(=O)CCC2 | inactive | 5 | 60 | 60 | 3 | inactive | inactive | 7 | 3 | 60 | inactive | inactive | 66 | 60 | 7 | 5 | 90 | inactive | 3 | 3 | Activity (Fusarium oxysporum [2]): inactive
N#Cc1c(N)nc2c(c1-c1cccc(N3C(=O)C=CC3=O)c1)C(=O)CCC2 |  | 7 | 40 | 40 | 5 |  | inactive | 7 | 5 | 40 | inactive |  | 91 | 40 | 7 | 7 | 95 | inactive | 3 | 3 | zone of inhibition at 40 µg/disc (Candida albicans [1]): 3 mm; zone of inhibition at 40 µg/disc (Fusarium oxysporum [2]): 3 mm; zone of inhibition at 40 µg/disc (Candida albicans [9]): 3 mm; zone of inhibition at 40 µg/disc (Fusarium oxysporum [15]): 3 mm
N#Cc1c(N)nc2c(c1-c1ccc([N+](=O)[O-])cc1)C(=O)CCC2 | inactive | 3 | 60 | 60 | 3 | inactive | inactive | 5 | 3 | 60 | inactive | inactive | 61 | 60 | 5 | 3 | 95 | inactive | 2 | 2 | Activity (Fusarium oxysporum [2]): inactive
COc1ccc(NC(=O)Nc2cccc(-c3c(C#N)c(N)nc4c3C(=O)CCC4)c2)cc1 |  | 2 | 100 | 40 | 3 |  | inactive | 6 | 3 | 100 | inactive | inactive | 71 | 40 | 6 | 2 | 95 | inactive |  |  | zone of inhibition at 40 µg/disc (Candida albicans [1]): 2 mm; Activity (Fusarium oxysporum [2]): inactive; Activity (Fusarium oxysporum [3]): inactive; Activity (Fusarium oxysporum [6]): inactive; zone of inhibition at 40 µg/disc (Candida albicans [9]): 2 mm
Cc1ccc(-c2c(C(N)=O)c(N)nc3c2C(=O)CCC3)cc1 | inactive | 4 | 100 | 60 | 2 | inactive | inactive | 4 | 2 | 100 | inactive | inactive | 66 | 60 | 4 | 4 | 95 | inactive | 2 |  | Activity (Fusarium oxysporum [2]): inactive; Activity (Fusarium oxysporum [6]): inactive
